Reference: ChEMBL document CHEMBL5331111, “Synthetic Biology Facilitates Semisynthetic Development of Type V Glycopeptide Antibiotics Targeting Vancomycin-Resistant Enterococcus” (J Med Chem, 2023)
Converted amounts (≈) assume the structure as drawn. The source made the active and inactive calls. The rule behind the calls is not given here.

What was measured:
[1] = test system: Enterococcus faecium; assay: Antibacterial activity against Enterococcus faecium WCC 0498 assessed as inhibition of bacterial growth by Mueller-Hinton broth based assay; format: functional
[2] = test system: Enterococcus faecium; assay: Antibacterial activity against Enterococcus faecium WCC 0491 assessed as inhibition of bacterial growth by Mueller-Hinton broth based assay; format: functional
[3] = test system: Enterococcus faecium; assay: Antibacterial activity against Enterococcus faecium WCC 0545 assessed as inhibition of bacterial growth by Mueller-Hinton broth based assay; format: functional
[4] = Toxicity in cyclophosphamide induced neutropenic thigh infection CD-1 mouse model infected with Vancomycin-resistant Enterococcus faecium ATCC 700221 assessed as change in spleen weight at 100 mg/kg, ip qid measured after 24 hrs post-infection; format: organism-based; conditions: in vivo
Summary of the method: (§1)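 Female CD-1 mice, 6–10 weeks old, made neutropenic with i.p. cyclophosphamide (150 mg/kg day 4, 100 mg/kg day 1). About 1 × 10^6 CFU of E. faecium ATCC 700221, grown in BHI with vancomycin, were injected into each thigh. Dosing was i.p. at 1, 3, 5 and 20 h post-infection, in PEG400/DMSO/H₂O (45/5/50) vehicle, with vehicle controls. Mice were euthanized at 24 h.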

[5] = test system: Mycobacterium tuberculosis; assay: Antimycobacterial activity against Mycobacterium tuberculosis H37Ra assessed as inhibition of bacterial growth measured after 7 days by resazurin dye based analysis; format: functional; conditions: 168 h, time 7 day
Summary of the method: (§2)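 Strains grown in 7H9 broth with 0.2% glycerol, 10% OADC and 0.05% Tween-80. Inoculum was about 5 × 10^5 CFU/mL, checked by plating on 7H10/OADC agar to be 3–8 × 10^5. Read at 2 days for M. smegmatis and 7 days for M. tuberculosis H37Ra, M. bovis and M. avium. Resazurin 30 μg/mL was then added for one further day. Values are averages of at least two experiments.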

[6] = test system: Enterococcus faecium; assay: Antibacterial activity against Enterococcus faecium WCC 0534 assessed as inhibition of bacterial growth by Mueller-Hinton broth based assay; format: functional
[7] = test system: Enterococcus faecium; assay: Antibacterial activity against vancomycin-resistant Enterococcus faecium ATCC 700221 assessed as inhibition of bacterial growth by Mueller-Hinton broth based assay; format: functional
[8] = test system: Enterococcus faecium; assay: Antibacterial activity against Enterococcus faecium WCC 0586 assessed as inhibition of bacterial growth by Mueller-Hinton broth based assay; format: functional
[9] = Antimycobacterial activity against Mycobacterium avium subsp. avium ATCC 25291 assessed as inhibition of bacterial growth measured after 7 days by resazurin dye based analysis; format: functional; conditions: ATCC 25291, 168 h, time 7 day; summary of the method: as §2
[10] = test system: Enterococcus faecium; assay: Antibacterial activity against Enterococcus faecium WCC 0506 assessed as inhibition of bacterial growth by Mueller-Hinton broth based assay; format: functional
[11] = test system: Mycolicibacterium smegmatis; assay: Antimycobacterial activity against Mycobacterium smegmatis MC2 155 assessed as inhibition of bacterial growth measured after 2 days by resazurin dye based analysis; format: functional; conditions: MC2 155, 48 h, time 2 day; summary of the method: as §2
[12] = test system: Enterococcus faecium; assay: Antibacterial activity against Enterococcus faecium WCC 0495 assessed as inhibition of bacterial growth by Mueller-Hinton broth based assay; format: functional
[13] = test system: Enterococcus faecalis; assay: Antibacterial activity against vancomycin-resistant Enterococcus faecalis ATCC 51299 assessed as inhibition of bacterial growth by Mueller-Hinton broth based assay; format: functional
[14] = Cytotoxicity against HEK293 cells assessed as inhibition of cell growth incubated for 48 hrs by Cell-Titer Glo reagent based analysis; format: toxicity; conditions: human
Summary of the method: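 HEK293 cells seeded at 7500 cells/well in DMEM with 10% FBS, 2 mM glutamine and pen/strep, and left 18 h at 37 °C under 5% CO2. Compound then added at 1% final DMSO and incubated 48 h. Viability read by CellTiter-Glo luminescence and normalized to DMSO-only wells. Curves fitted by 4PL constrained to 0–1.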

[15] = test system: Mycolicibacterium fortuitum; assay: Antimycobacterial activity against Mycobacterium fortuitum ATCC 6891 assessed as inhibition of bacterial growth measured after 2 days by resazurin dye based analysis; format: functional; conditions: ATCC 6891, 48 h, time 2 day
Summary of the method: (§3)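 Cultured in 7H9 with 0.2% glycerol, 10% OADC and 0.05% Tween-80. Inoculum diluted to ~5 × 10^5 CFU/mL and confirmed at 3–8 × 10^5 by plating on 7H10 agar. Growth read at 2 days, then 30 μg/mL resazurin added for one more day. Values averaged from at least two experiments.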

[16] = test system: Enterococcus faecium; assay: Antibacterial activity against Enterococcus faecium WCC 0492 assessed as inhibition of bacterial growth by Mueller-Hinton broth based assay; format: functional
[17] = test system: Enterococcus faecium; assay: Antibacterial activity against Vancomycin-resistant Enterococcus faecium ATCC 700221 infected in cyclophosphamide induced neutropenic thigh infection CD-1 mouse model assessed as reduction in blood bacterial load at 100 mg/kg, ip qid measured after 24 hrs post-infection; format: functional; summary of the method: as §1
[18] = test system: Enterococcus gallinarum; assay: Antibacterial activity against vancomycin-resistant Enterococcus gallinarum ATCC 49573 assessed as inhibition of bacterial growth by Mueller-Hinton broth based assay; format: functional
[19] = test system: Enterococcus faecium; assay: Antibacterial activity against Vancomycin-resistant Enterococcus faecium ATCC 700221 infected in cyclophosphamide induced neutropenic thigh infection CD-1 mouse model assessed as reduction in weight loss at 100 mg/kg, ip qid measured after 24 hrs post-infection; format: functional, organism-based; summary of the method: as §1
[20] = test system: Enterococcus faecium; assay: Antibacterial activity against Enterococcus faecium WCC 0528 assessed as inhibition of bacterial growth by Mueller-Hinton broth based assay; format: functional
[21] = test system: Enterococcus faecium; assay: Antibacterial activity against Vancomycin-resistant Enterococcus faecium ATCC 700221 infected in cyclophosphamide induced neutropenic thigh infection CD-1 mouse model assessed as increase in survival rate at 100 mg/kg, ip qid measured after 24 hrs post-infection; format: functional, organism-based; summary of the method: as §1
[22] = test system: Enterococcus faecium; assay: Antibacterial activity against Enterococcus faecium WCC 0496 assessed as inhibition of bacterial growth by Mueller-Hinton broth based assay; format: functional
[23] = test system: Bacillus subtilis; assay: Antibacterial activity against Bacillus subtilis 168 assessed as reduction in bacterial growth by Mueller-Hinton broth based assay; format: functional
Summary of the method: (§4)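 Broth MIC by standard procedure in Mueller-Hinton broth, for both B. subtilis 168 and S. aureus ATCC 33591.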

[24] = test system: Mycobacteroides abscessus; assay: Antimycobacterial activity against Mycobacterium abscessus ATCC 19977 assessed as inhibition of bacterial growth measured after 2 days by resazurin dye based analysis; format: functional; conditions: ATCC 19977, 48 h, time 2 day; summary of the method: as §3
[25] = test system: Enterococcus faecium; assay: Antibacterial activity against Enterococcus faecium WCC 0553 assessed as inhibition of bacterial growth by Mueller-Hinton broth based assay; format: functional
[26] = test system: Enterococcus faecium; assay: Antibacterial activity against Enterococcus faecium WCC 0587 assessed as inhibition of bacterial growth by Mueller-Hinton broth based assay; format: functional
[27] = test system: Enterococcus faecium; assay: Antibacterial activity against vancomycin-resistant Enterococcus faecium WCC 0541 assessed as inhibition of bacterial growth by Mueller-Hinton broth based assay; format: functional
[28] = test system: Enterococcus faecium; assay: Antibacterial activity against Enterococcus faecium WCC 0533 assessed as inhibition of bacterial growth by Mueller-Hinton broth based assay; format: functional
[29] = test system: Enterococcus faecium; assay: Antibacterial activity against Enterococcus faecium WCC 0537 assessed as inhibition of bacterial growth by Mueller-Hinton broth based assay; format: functional
[30] = test system: Enterococcus faecium; assay: Antibacterial activity against Enterococcus faecium WCC 0516 assessed as inhibition of bacterial growth by Mueller-Hinton broth based assay; format: functional
[31] = test system: Enterococcus faecium; assay: Antibacterial activity against Enterococcus faecium WCC 0502 assessed as inhibition of bacterial growth by Mueller-Hinton broth based assay; format: functional
[32] = Toxicity in cyclophosphamide induced neutropenic thigh infection CD-1 mouse model infected with Vancomycin-resistant Enterococcus faecium ATCC 700221 assessed as change in thigh weight at 100 mg/kg, ip qid measured after 24 hrs post-infection; format: organism-based; conditions: in vivo; summary of the method: as §1
[33] = test system: Enterococcus faecium; assay: Antibacterial activity against Enterococcus faecium WCC 0558 assessed as inhibition of bacterial growth by Mueller-Hinton broth based assay; format: functional
[34] = test system: Enterococcus faecium; assay: Antibacterial activity against Enterococcus faecium WCC 0499 assessed as inhibition of bacterial growth by Mueller-Hinton broth based assay; format: functional
[35] = Hemolytic activity in human RBC incubated for 1 hr by absorbance based analysis; format: toxicity, cell-based, Erythrocyte; conditions: red blood cells (erythrocytes)
Summary of the method: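 Human K2-EDTA blood RBCs washed twice in 150 mM NaCl, resuspended in PBS pH 7.4, then diluted 1:50. Incubated with compound at 1% final DMSO for 1 h at 37 °C and pelleted at 500g for 5 min. Supernatant absorbance read at 540 nm. Controls were DMSO-only and a Triton X-100 dilution series (20% to 0.02%).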

[36] = test system: Enterococcus faecium; assay: Antibacterial activity against wild type Enterococcus faecium ATCC 19434 assessed as inhibition of bacterial growth by Mueller-Hinton broth based assay; format: functional
[37] = test system: Staphylococcus aureus; assay: Antibacterial activity against Staphylococcus aureus ATCC 33591 assessed as reduction in bacterial growth by Mueller-Hinton broth based assay; format: functional; summary of the method: as §4
[38] = test system: Enterococcus faecium; assay: Antibacterial activity against Enterococcus faecium WCC 0500 assessed as inhibition of bacterial growth by Mueller-Hinton broth based assay; format: functional
[39] = test system: Enterococcus faecium; assay: Antibacterial activity against Enterococcus faecium WCC 0524 assessed as inhibition of bacterial growth by Mueller-Hinton broth based assay; format: functional

Row | SMILES | MIC [1] | MIC [2] | MIC [3] | MIC [6] | MIC [7] | MIC [8] | MIC [10] | MIC [11] | MIC [12] | MIC [13] | MIC [15] | MIC [16] | MIC [18] | MIC [20] | MIC [25] | MIC [26] | MIC [27] | MIC [28] | MIC [29] | MIC [30] | other results
1 | CN(C)CCCNC(=O)[C@@H]1NC(=O)[C@@H]2Cc3ccc(cc3)Oc3cc4cc(c3O)-c3ccc5c(c[nH]c5c3)C[C@@H](NC(=O)C(NC(=O)CCCCCN)c3ccc(O)cc3)C(=O)N[C@H](c3ccc(O)cc3)C(=O)N[C@H]4C(=O)N[C@@H](C(=O)N2C)c2ccc(cc2)Oc2cc1ccc2O (some centres not stated) | 2 µg/mL (≈ 1.52 µM) | 1 µg/mL (≈ 0.758 µM) | 2 µg/mL (≈ 1.52 µM) | 0.5 µg/mL (≈ 0.379 µM) | 0.5 µg/mL (≈ 0.379 µM) | 1 µg/mL (≈ 0.758 µM) | 1 µg/mL (≈ 0.758 µM) | 0.5 µg/mL (≈ 0.379 µM) | 1 µg/mL (≈ 0.758 µM) | 1 µg/mL (≈ 0.758 µM) | 2 µg/mL (≈ 1.52 µM) | 2 µg/mL (≈ 1.52 µM) | 2 µg/mL (≈ 1.52 µM) | 1 µg/mL (≈ 0.758 µM) | 1 µg/mL (≈ 0.758 µM) | 1 µg/mL (≈ 0.758 µM) | 1 µg/mL (≈ 0.758 µM) | 0.5 µg/mL (≈ 0.379 µM) | 2 µg/mL (≈ 1.52 µM) | 0.5 µg/mL (≈ 0.379 µM) | Activity [4]: Non-Toxic; MIC [5]: 32 µg/mL (≈ 24.3 µM); MIC [9]: > 128 µg/mL; IC50 at 48 h [14]: > 256 µg/mL; log(activity) [17]: 3 CFU/g; Activity [19]: Active; Activity [21]: Active; MIC [22]: 1 µg/mL (≈ 0.758 µM); MIC [23]: 1 µg/mL (≈ 0.758 µM); MIC [24]: 2 µg/mL (≈ 1.52 µM); MIC [31]: 1 µg/mL (≈ 0.758 µM); Activity [32]: Non-Toxic; MIC [33]: 1 µg/mL (≈ 0.758 µM); MIC [34]: 1 µg/mL (≈ 0.758 µM); IC50 at 1 h [35]: > 256 µg/mL
2 | CN1C(=O)[C@@H]2NC(=O)[C@@H]3NC(=O)[C@@H](c4ccc(O)cc4)NC(=O)[C@H](NC(=O)C(N)c4ccc(O)cc4)Cc4c[nH]c5cc(ccc45)-c4cc3cc(c4O)Oc3ccc(cc3)C[C@H]1C(=O)N[C@@H](C(=O)O)c1ccc(O)c(c1)Oc1ccc2cc1 (some centres not stated) | 8 µg/mL (≈ 7.14 µM) | 4 µg/mL (≈ 3.57 µM) | 8 µg/mL (≈ 7.14 µM) | 4 µg/mL (≈ 3.57 µM) | 8 µg/mL (≈ 7.14 µM) | 8 µg/mL (≈ 7.14 µM) | 4 µg/mL (≈ 3.57 µM) | 8 µg/mL (≈ 7.14 µM) | 8 µg/mL (≈ 7.14 µM) | 8 µg/mL (≈ 7.14 µM) | 8 µg/mL (≈ 7.14 µM) | 8 µg/mL (≈ 7.14 µM) | 8 µg/mL (≈ 7.14 µM) | 8 µg/mL (≈ 7.14 µM) | 8 µg/mL (≈ 7.14 µM) | 8 µg/mL (≈ 7.14 µM) | 8 µg/mL (≈ 7.14 µM) | 8 µg/mL (≈ 7.14 µM) | 8 µg/mL (≈ 7.14 µM) | 8 µg/mL (≈ 7.14 µM) | MIC [36]: 8 µg/mL (≈ 7.14 µM); MIC [37]: 8 µg/mL (≈ 7.14 µM); MIC [38]: 8 µg/mL (≈ 7.14 µM); MIC [31]: 4 µg/mL (≈ 3.57 µM); MIC [39]: 4 µg/mL (≈ 3.57 µM); MIC [33]: 8 µg/mL (≈ 7.14 µM); MIC [34]: 8 µg/mL (≈ 7.14 µM)
